Measured values as given in ChEMBL document CHEMBL4811236, “New class of hantaan virus inhibitors based on conjugation of the isoindole fragment to (+)-camphor or (-)-fenchone hydrazonesv” (Bioorg Med Chem Lett, 2021).

Columns and labels:
[1] = Cytotoxicity against human HEK293T cells measured after 72 hrs by MTT assay; format: cell-based, HEK-293T
In short: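 HEK293T cells were exposed to compounds for 72 h. CC50 was the concentration causing 50% cell death, reported as M ± I95, n = 3.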

[2] = test system: Vesicular stomatitis virus; test: Antiviral activity against pseudotyped recombinant vesicular stomatitis virus delta G Gn-Gc infected HEK293T cells assessed as reduction in virus replication incubated for 48 hrs by luminescence assay; format: functional, organism-based; conditions: HEK-293T
In short: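 Gn-Gc-pseudotyped VSV-ΔG particles were made by transfecting HEK293T cells with a Hantaan 76–118 Gn-Gc plasmid, adding VSV-ΔG-G after 48 h, and harvesting the supernatant 48 h later. Pseudovirus (500,000 RLU) was preincubated with a range of compound concentrations for 1 h, then a HEK293T cell suspension was added. IC50 reported as M ± I95, n = 3.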

[3] = Cytotoxicity against MDCK cells by MTT assay; format: cell-based, Canis lupus familiaris; conditions: dog
[4] = test system: Orthohantavirus hantanense; test: Antiviral activity against Hantaan 76-118 pseudovirus infected in MDCK cells assessed as reduction in virus replication incubated for 48 hrs by luminescence assay; format: functional, organism-based
[5] = Selective index, ratio of CC50 for MDCK cells to IC50 for Hantaan 76-118; format: toxicity; conditions: dog, read-out: Ratio CC50/IC50
[6] = Selective index, ratio of CC50 for HEK293T cells to IC50 for antiviral activity against pseudotyped recombinant vesicular stomatitis virus delta G Gn-Gc infected HEK293T cells; format: toxicity; conditions: human, read-out: Ratio CC50/IC50
In short: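 Selectivity index was calculated as CC50 (HEK293T, 72 h exposure) divided by IC50 against rVSV-ΔG-Gn-Gc pseudovirus in HEK293T cells.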

[7] = test system: Orthohantavirus hantanense; test: Antiviral activity against HTNV strain 76-118 infected african green monkey Vero E6 cells measured after 3 days by plaque-formation assay; format: functional, organism-based; conditions: 76-118, Vero C1008, 72 h
[8] = Orthohantavirus hantanense, 76-118, MDCK, 48 h, read-out: IC50

Compound	CC50 at 72 h [1] [µM]	IC50 [2] [µM]	CC50 at 336 h [3] [µM]	IC50 ([4]; mdck)	selectivity ratio [5]	IC50 [4, 8] [µM]	selectivity ratio [6]	EC50 [7] [µM]
CCN1CC23C=CC(O2)C(C(=O)N/N=C2\C[C@H]4CC[C@]2(C)C4(C)C)C3C1=O (mixture of isomers)	1070	790	250	Not Active	–	–	–	–
CC1(C)[C@@H]2CC[C@@]1(C)/C(=N/NC(=O)c1ccccc1)C2	1100	780	> 150	Not Active	–	–	–	–
CCC12C=CC3(CN(c4ccccc4)C(=O)C3C1C(=O)N/N=C1\C(C)(C)[C@H]3CC[C@]1(C)C3)O2 (mixture of isomers)	–	–	120	–	3	40	–	–
CC12CCC3(CN(c4ccccc4)C(=O)C3C1C(=O)N/N=C1\C[C@H]3CC[C@]1(C)C3(C)C)O2 (mixture of isomers)	1450	375	130	–	6	20	3	–
CC12C=CC3(CN(CCc4ccccc4)C(=O)C3C1C(=O)N/N=C1\C[C@H]3CC[C@]1(C)C3(C)C)O2 (mixture of isomers)	216	69	195	–	4	42	3	–
CC12C=CC3(CN(c4ccccc4)C(=O)C3C1C(=O)N/N=C1\C(C)(C)[C@H]3CC[C@]1(C)C3)O2 (mixture of isomers)	1180	431	1060	–	140	7.6	3	–
CC(C)N1CC23C=CC(C)(O2)C(C(=O)N/N=C2\C[C@H]4CC[C@]2(C)C4(C)C)C3C1=O (mixture of isomers)	> 2500	468	250	–	3	92	5	–
CC12C=CC3(CN(Cc4ccccc4)C(=O)C3C1C(=O)N/N=C1\C[C@H]3CC[C@]1(C)C3(C)C)O2 (mixture of isomers)	335	147	245	–	7	33	2	–
CC1(C)[C@@H]2CC[C@@]1(C)/C(=N/NC(=O)c1cccc3c1C(=O)N(Cc1ccccc1)C3)C2	–	–	> 300	Not Active	–	–	–	–
CCCCN1CC23C=CC(C)(O2)C(C(=O)N/N=C2\C[C@H]4CC[C@]2(C)C4(C)C)C3C1=O (mixture of isomers)	–	–	246	–	9	26	–	–
CC12C=CC3(CN(c4ccc(Br)cc4)C(=O)C3C1C(=O)N/N=C1\C[C@H]3CC[C@]1(C)C3(C)C)O2 (mixture of isomers)	175	120	78	Not Active	–	–	–	–
COCCN1CC23C=CC(O2)C(C(=O)N/N=C2\C[C@H]4CC[C@]2(C)C4(C)C)C3C1=O (mixture of isomers)	1030	> 800	250	Not Active	–	–	–	–
CC1(C)[C@@H]2CC[C@@]1(C)/C(=N/NC(=O)C1C3C=CC4(CN(Cc5ccccc5)C(=O)C14)O3)C2 (mixture of isomers)	860	750	250	Not Active	–	–	–	–
CC12C=CC3(CN(c4ccccc4)C(=O)C3C1C(=O)N/N=C1\C[C@H]3CC[C@]1(C)C3(C)C)O2 (mixture of isomers)	448	96	142	–	10	14	4	–
CC12C=CC3(CN(c4ccccc4)C(=O)C3C1C(=O)N/N=C1\CC3CCC1C3)O2 (mixture of isomers)	–	–	269	–	9	28	–	–
O=c1c2ncn([C@@H]3O[C@H](CO)[C@@H](O)[C@H]3O)c2ncn1-c1cccc(F)c1	–	–	–	–	–	–	–	94
COc1ccc(N2CC34C=CC(C)(O3)C(C(=O)N/N=C3\C(C)(C)[C@H]5CC[C@]3(C)C5)C4C2=O)cc1 (mixture of isomers)	152	74	292	–	9	30	2	–
CC1(C)[C@@H]2CC[C@@]1(C)/C(=N/NC(=O)C1C3OC4(CN(c5ccccc5)C(=O)C14)C1OC31)C2 (mixture of isomers)	1040	195	195	–	5	37	5	–
CC12C=CC3(CN(c4ccc(Br)cc4)C(=O)C3C1C(=O)N/N=C1\C(C)(C)[C@H]3CC[C@]1(C)C3)O2 (mixture of isomers)	78	65	80	Not Active	–	–	–	–
COc1ccc(N2CC34C=CC(C)(O3)C(C(=O)N/N=C3\C[C@H]5CC[C@]3(C)C5(C)C)C4C2=O)cc1 (mixture of isomers)	–	–	120	–	6	19	–	–
CSc1nc2[nH]nc([N+](=O)[O-])c(=O)n2n1	1510	408	368	–	26	14	4	–
NC(=O)c1ncn([C@@H]2O[C@H](CO)[C@@H](O)[C@H]2O)n1 [RIBAVIRIN]	–	–	20	Not Active	–	–	–	–
